Experimental findings from ChEMBL document CHEMBL1124096, “Potential anticonvulsants. 11. Synthesis and anticonvulsant activity of spiro[1,3-dioxolane-2,3'-indolin]-2'-ones and structural analogues” (J Med Chem, 1988) are described below.

Usually ED50 stands for the dose that gives a 50% effect, or the effect in half of the subjects. The TD50 is the dose at which the toxic effect under study appears in half of the subjects. Low readings indicate harm at a small dose, high ones harm only at a large dose.

Series [1] is described as follows: Ability to protect mice against electrically induced seizures (MES) at 300 mg/kg for 0.5 hr in Phase I; no. of animals protected/No. of animals tested= 0/1. Further details: dose 300 mg/kg. In kind it is functional, organism-based.
Series [2] can be described thus: Ability to protect mice against subcutaneous pentylenetetrazole seizures (sc-Met) threshold test at 100 mg/kg for 0.5 hr in Phase I; no. of animals protected/No. of animals tested= 0/1. On the set-up: dose 100 mg/kg. It counts as functional, organism-based.
Series [3] is described as follows: Ability to protect mice against subcutaneous pentylenetetrazole seizures (sc-Met) threshold test at 300 mg/kg for 0.5 hr in Phase I; no. of animals protected/No. of animals tested= 0/1. It counts as functional, organism-based. On the set-up: dose 300 mg/kg.
A short description of series [4]: Ability to protect mice against electrically induced seizures (MES) at 100 mg/kg for 0.5 hr in Phase I; no. of animals protected/No. of animals tested= 0/3. In kind it is functional, organism-based. Further details: dose 100 mg/kg.
The test system of series [5] is Mus musculus. Nature of the series: Ability to protect mice against neurotoxicity (rotarod test) at 300 mg/kg for 0.5 hr in Phase I; no. of animals protected/No. of animals tested 0/4. In kind it is organism-based. Conditions: in vivo. On the set-up: dose 300 mg/kg.
Series [6] is filed under the species Mus musculus. Nature of the series: Phase II effective dose against mice for maximal electroshock seizure test (MES) for 0.25 hr of test time. It counts as functional. In short, it runs like this:
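Phase II quantification: time of peak effect first determined, then median effective dose in the MES test (corneal 60-cycle AC, 50 mA, 0.2 s) found at that time, 0.25 h. Compound given ip.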
Background: In the maximal electroshock model the usual endpoint is tonic extension of the hind limbs.

The nature of series [7]: Protective index (TD50/ED50) for MES test in mice. To be noted: mouse, in vivo; read-out: PI. It counts as ADME, organism-based. An outline of the steps:
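Protective index taken as TD50 (rotorod) divided by MES ED50. Both measured in Phase II at the time of peak effect, 0.25 h, after ip dosing.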

Series [8] can be described thus: Phase II effective dose against mice for toxicity test (TOX) for 0.25 hr of test time. It counts as organism-based. To be noted: mouse, in vivo. An outline of the steps: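 Phase II: time of peak neurologic toxicity first determined. Median toxic dose then found by rotorod (1-in. knurled rod, 6 rpm, 1 min) at that time, 0.25 h. Compound given ip.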

For `O=C1N(Cc2ccccc2)c2ccccc2C12OCCO2`, the Ratio entry (in series [1]; in series [2]; in series [3]; in series [4]; in the series on Mus musculus [5]) was “no. of animals protected/No. of animals tested 0/4” in each case.
In the series filed under Mus musculus [6], `O=C1Nc2ccccc2C12OCCCO2` yielded an ED50 of 110 mg/kg. Moreover, the selectivity ratio in series [7] turned out to be 1.67.
In the series listed under Mus musculus [6], `O=C1Nc2ccccc2C12OCCS2` (stereo unspecified) displayed an ED50 of 60.4 mg/kg. In addition, the selectivity ratio in series [7] stood at 1.65.
With `O=C1Nc2ccccc2C12OCCO2`, in the series filed under Mus musculus [6], the ED50 is 69.8 mg/kg. Besides, the selectivity ratio in series [7] came out at 1.87. Besides, in series [8], the TD50 at 0.25 h was 130 mg/kg.
For `O=C1Nc2ccc(Cl)cc2C12OCCO2`, in that order: 28 mg/kg, 2.28 and 63.7 mg/kg.
For `O=C1Nc2cccc(Cl)c2C12OCCO2`, in that order: 95.6 mg/kg, 1.24 and 122 mg/kg.
In the same order, the values of `COC1(OC)C(=O)Nc2ccccc21` are 82 mg/kg, 2.47 and 203 mg/kg.
Take `O=C1Nc2ccc(Br)cc2C12OCCO2`: in the series listed under Mus musculus [6], the ED50 stood at 46.1 mg/kg. Besides, the selectivity ratio in series [7] worked out at 1.87. For the same molecule, the TD50 at 0.25 h in series [8] was found to be 86.5 mg/kg.
For `O=C1Nc2cc(Cl)ccc2C12OCCO2`, in that order: 72 mg/kg, 1.68 and 121 mg/kg.
Turning to `O=C1N(CN2CCCCC2)c2ccccc2C12OCCO2`, the selectivity ratio in series [7] came to 1.39. The same molecule yielded a TD50 at 0.25 h in series [8] of 187 mg/kg.
In the series filed under Mus musculus [6], `CN1C(=O)C2(OCCO2)c2ccccc21` returned an ED50 of 90.9 mg/kg. Besides, the selectivity ratio in series [7] amounted to 1.3. Besides, the TD50 at 0.25 h in series [8] stood at 118 mg/kg.
`O=C1N(CN2CCOCC2)c2ccccc2C12OCCO2` registered an ED50 in the series listed under Mus musculus [6] of 90 mg/kg. Besides, in series [7], the selectivity ratio came to 1.89. The molecule also came in with a TD50 at 0.25 h in series [8] of 170 mg/kg.
On to `O=C1Nc2ccccc2C12SCCS2`, for which the ED50 in the series filed under Mus musculus [6] is 174 mg/kg.
